Columns and labels:
[1] = system: patients with advanced solid tumors; experiment: Phase I dose escalation: safety and tolerability; assay type: in vivo, human
Outline: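 Patients received a single 1 mg oral dose on cycle 0 day 1, then a washout on days 2-7. Oral once-daily dosing followed in 28-day cycles from day 8-10. Doses were escalated by mTPI design (target DLT rate 25% ± 5%). DLTs were assessed over cycles 0-1 against predefined haematological, non-haematological, calcification and hyperphosphataemia criteria. AEs were coded by MedDRA v20.1 and graded by CTCAE v4.03.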

FGFR = settings: SNU‐16 cells, dose‐dependent; cited from earlier work
advanced solid tumors = experiment: Antitumor activity by RECIST v1.1 in phase I; assay type: in vivo, human
Outline: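 Tumours assessed by CT and/or MRI per RECIST v1.1 at screening, every 8 weeks from cycle 1 day 1, and at discontinuation. Oral once-daily dosing ran in 28-day cycles. Best overall response was scored in patients with ≥1 RECIST target lesion. The efficacy set covered treated patients with a baseline and ≥1 post-baseline assessment.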

## CNC(=O)n1ccc2cc(Oc3ccnc(NC(=O)c4ccc(C5CCN(CCO)CC5)cc4)c3)c(OCCOC)cc21 [E7090]
[1]; 100 mg (n = 3), any grade
  Anemia, treatment‐related TEAE: 1 (33.3) n (%)
  Blood ALP increased, treatment‐related TEAE: 1 (33.3) n (%)
  Blood creatinine increased, treatment‐related TEAE: 1 (33.3) n (%)
  Hyperphosphatemia, treatment‐related TEAE: 3 (100.0) n (%)
  Lipase increased, treatment‐related TEAE: 1 (33.3) n (%)
  Nausea, treatment‐related TEAE: 1 (33.3) n (%)
  Retinal detachment, treatment‐related TEAE: 2 (66.7) n (%)
[1]; 140 mg (n = 3), any grade
  ALT increased, treatment‐related TEAE: 3 (100.0) n (%)
  AST increased, treatment‐related TEAE: 2 (66.7) n (%)
  Anemia, treatment‐related TEAE: 1 (33.3) n (%)
  Blood ALP increased, treatment‐related TEAE: 2 (66.7) n (%)
  Blood creatinine increased, treatment‐related TEAE: 3 (100.0) n (%)
  Diarrhea, treatment‐related TEAE: 1 (33.3) n (%)
  Dysgeusia, treatment‐related TEAE: 2 (66.7) n (%)
  Hyperphosphatemia, treatment‐related TEAE: 3 (100.0) n (%)
  Lipase increased, treatment‐related TEAE: 1 (33.3) n (%)
  Nausea, treatment‐related TEAE: 1 (33.3) n (%)
  PPE syndrome, treatment‐related TEAE: 1 (33.3) n (%)
  Retinal detachment, treatment‐related TEAE: 1 (33.3) n (%)
  Vomiting, treatment‐related TEAE: 1 (33.3) n (%)
[1]; 180 mg (n = 3), any grade
  ALT increased, treatment‐related TEAE: 2 (66.7) n (%)
  AST increased, treatment‐related TEAE: 2 (66.7) n (%)
  Blood creatinine increased, treatment‐related TEAE: 1 (33.3) n (%)
  Diarrhea, treatment‐related TEAE: 3 (100.0) n (%)
  Dysgeusia, treatment‐related TEAE: 1 (33.3) n (%)
  Hyperphosphatemia, treatment‐related TEAE: 3 (100.0) n (%)
  Lipase increased, treatment‐related TEAE: 1 (33.3) n (%)
  Nausea, treatment‐related TEAE: 1 (33.3) n (%)
  PPE syndrome, treatment‐related TEAE: 2 (66.7) n (%)
  Vomiting, treatment‐related TEAE: 1 (33.3) n (%)
[1]; 180 mg (n = 3), ≥Grade 3
  ALT increased, treatment‐related TEAE: 2 (66.7) n (%)
  AST increased, treatment‐related TEAE: 1 (33.3) n (%)
  Vomiting, treatment‐related TEAE: 1 (33.3) n (%)
[1]; 1‐30 mg (n = 12), any grade
  Blood creatinine increased, treatment‐related TEAE: 2 (16.7) n (%)
  Lipase increased, treatment‐related TEAE: 1 (8.3) n (%)
  Nausea, treatment‐related TEAE: 1 (8.3) n (%)
[1]; QD
  Recommended dose for Part 2 (expansion part): 140 mg
[1]; Total (N = 24), any grade
  ALT increased, treatment‐related TEAE: 6 (25.0) n (%)
  AST increased, treatment‐related TEAE: 4 (16.7) n (%)
  Anemia, treatment‐related TEAE: 3 (12.5) n (%)
  Blood ALP increased, treatment‐related TEAE: 3 (12.5) n (%)
  Blood creatinine increased, treatment‐related TEAE: 9 (37.5) n (%)
  Diarrhea, treatment‐related TEAE: 6 (25.0) n (%)
  Dysgeusia, treatment‐related TEAE: 3 (12.5) n (%)
  Hyperphosphatemia, treatment‐related TEAE: 9 (37.5) n (%)
  Lipase increased, treatment‐related TEAE: 5 (20.8) n (%)
  Nausea, treatment‐related TEAE: 5 (20.8) n (%)
  PPE syndrome, treatment‐related TEAE: 4 (16.7) n (%)
  Retinal detachment, treatment‐related TEAE: 3 (12.5) n (%)
  Vomiting, treatment‐related TEAE: 3 (12.5) n (%)
[1]; Total (N = 24), ≥Grade 3
  ALT increased, treatment‐related TEAE: 2 (8.3) n (%)
  AST increased, treatment‐related TEAE: 1 (4.2) n (%)
  Vomiting, treatment‐related TEAE: 1 (4.2) n (%)
[1]; daily oral dose of 1‐180 mg
  Maximum tolerated dose (MTD): not reached
[1]; in vivo
  Drug‐related deaths: No drug‐related deaths were reported
  Number of AE of hyperphosphatemia: nine
  Number of AE of retinal detachment: three
  SAE considered related to the study drug: None
  TEAE leading to discontinuation of the study drug: no TEAE led to discontinuation
  TEAE leading to dose reduction: PPE syndrome: 2 n
  TEAE leading to dose reduction: increased ALT: 2 n
  TEAE leading to dose reduction: increased AST: 1 n
  TEAE‐related dose interruption: anorexia: 2 n
  TEAE‐related dose interruption: decreased neutrophil count: 1 n
  TEAE‐related dose interruption: nasopharyngitis: 1 n
  TEAE‐related dose interruption: nausea: 3 n
  TEAE‐related dose interruption: vomiting: 2 n
[1]; of 24 patients treated
  Number of patients with SAE: three
FGFR
  Phosphorylation of downstream molecules including FRS2α, ERK1/2, and AKT: inhibited phosphorylation
Advanced solid tumors; 30‐mg cohort
  Antitumor activity in cholangiocarcinoma with FGFR2 fusion: did not show potent antitumor activity
Advanced solid tumors; 180‐mg cohort, gastric cancer with FGFR2 amplification, cycle 3 day 1, from 38 to 11 mm
  Reduction in diameter of the target lesion: 71%

Reference: article PMC7004556 (Cancer Science, 2020)
